Data on 15 molecules can be found in ChEMBL document CHEMBL4130522, “Synthesis and Pharmacological Evaluation of Selective Histone Deacetylase 6 Inhibitors in Melanoma Models” (ACS Med Chem Lett, 2017).

Activity calls are given as the source filed them. Bounds are passed on as bounds.

Series [1] concerns the target Histone deacetylase 1 (Homo sapiens, UniProt Q13547). Nature of the series: Inhibition of recombinant human full length HDAC1 expressed in baculovirus infected Sf9 insect cells using p53 (379 to 382 residues) derived RHKKAc as substrate preincubated for 5 to 10 mins followed by substrate addition measured after 2 hrs by fluorescence assay.
Series [2] concerns the target T1, Protein deacetylase HDAC6 (Homo sapiens, UniProt Q9UBN7).
T1 sequence (Q9UBN7 whole entry): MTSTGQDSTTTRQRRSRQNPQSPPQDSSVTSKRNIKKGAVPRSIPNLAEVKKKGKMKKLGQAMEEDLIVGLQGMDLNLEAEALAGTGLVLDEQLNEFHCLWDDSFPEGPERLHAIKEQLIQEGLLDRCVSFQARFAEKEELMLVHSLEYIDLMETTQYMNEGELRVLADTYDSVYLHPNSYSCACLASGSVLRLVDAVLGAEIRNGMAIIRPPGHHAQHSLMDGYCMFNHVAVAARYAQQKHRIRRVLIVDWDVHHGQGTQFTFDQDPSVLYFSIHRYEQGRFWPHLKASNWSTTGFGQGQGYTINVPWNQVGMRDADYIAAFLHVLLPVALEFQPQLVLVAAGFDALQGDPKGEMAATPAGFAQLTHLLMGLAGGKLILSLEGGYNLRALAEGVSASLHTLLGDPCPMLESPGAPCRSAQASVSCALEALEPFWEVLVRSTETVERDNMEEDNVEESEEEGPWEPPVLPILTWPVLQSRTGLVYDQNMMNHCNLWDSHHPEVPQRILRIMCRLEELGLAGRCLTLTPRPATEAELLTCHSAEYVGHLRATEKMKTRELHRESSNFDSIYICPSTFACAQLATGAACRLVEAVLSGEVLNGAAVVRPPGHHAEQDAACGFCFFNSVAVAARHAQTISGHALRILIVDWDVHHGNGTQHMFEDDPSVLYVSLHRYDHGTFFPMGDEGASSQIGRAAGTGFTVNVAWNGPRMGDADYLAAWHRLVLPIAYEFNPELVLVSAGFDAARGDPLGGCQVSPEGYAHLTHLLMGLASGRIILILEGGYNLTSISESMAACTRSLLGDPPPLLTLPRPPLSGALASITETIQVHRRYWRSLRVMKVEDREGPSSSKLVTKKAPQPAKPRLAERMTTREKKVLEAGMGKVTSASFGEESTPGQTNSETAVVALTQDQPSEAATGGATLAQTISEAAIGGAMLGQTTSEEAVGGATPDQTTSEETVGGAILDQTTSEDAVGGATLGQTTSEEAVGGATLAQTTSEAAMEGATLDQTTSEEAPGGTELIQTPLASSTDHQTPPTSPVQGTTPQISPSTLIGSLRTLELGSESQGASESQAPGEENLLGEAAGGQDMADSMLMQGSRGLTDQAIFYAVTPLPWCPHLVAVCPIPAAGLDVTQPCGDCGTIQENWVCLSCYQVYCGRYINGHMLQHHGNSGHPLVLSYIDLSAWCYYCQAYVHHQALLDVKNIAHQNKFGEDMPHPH
Nature of the series: Inhibition of recombinant human full length HDAC6 expressed in baculovirus infected Sf9 insect cells using p53 (379 to 382 residues) derived RHKKAc as substrate preincubated for 5 to 10 mins followed by substrate addition measured after 2 hrs by fluorescence assay.

In series [3] the target is T2, Protein deacetylase HDAC6 (Homo sapiens) (UniProt Q9UBN7).
T2 sequence (whole entry): T1 sequence (Q9UBN7 whole entry)
Briefly: Inhibition of HDAC6 in human WM795 cells assessed as increase in acetylated alpha-tubulin levels at 0.5 to 8 uM after 24 hrs by Western blot method. It is filed as cell-based. In short, it runs like this:
(§1)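 WM795 human melanoma cells were treated for 24 h across a range of concentrations. Protein extracts were run on SDS-PAGE and immunoblotted with antibodies to HDAC6, α-tubulin, acetylated α-tubulin, histone H3 and acetylated H3. A selective HDAC6 inhibitor and a pan-HDAC inhibitor were included on each blot as positive controls. Blots are representative of three independent experiments.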
In general terms: A western blot detects proteins with antibodies after separation by electrophoresis.

Series [4] addresses T2, Protein deacetylase HDAC6 (Homo sapiens). Briefly: Inhibition of HDAC6 in human WM795 cells assessed as increase in acetylated histone H3 levels at 0.5 to 8 uM after 24 hrs by Western blot method. It is filed as cell-based. In short, it runs like this: as §1
The species entered for series [5] is Mus musculus. Nature of the series: Antiproliferative activity against mouse SM1 cells at 1 to 15 uM after 48 hrs by MTS assay. It is filed as functional, cell-based.
The test system of series [6] is B16. Briefly: Antiproliferative activity against mouse B16 cells at 1 to 15 uM after 48 hrs by MTS assay. It is filed as functional, cell-based. A general note: Tetrazolium assays rely on reduction of a dye to a coloured formazan, in cell work by metabolically active cells.
The species named for series [7] is Mus musculus. Nature of the series: Antiproliferative activity against mouse FcMCL cells at 1 to 15 uM after 48 hrs by MTS assay. It is filed as functional, cell-based.
The target of series [8] is T2, Protein deacetylase HDAC6 (Homo sapiens). Briefly: Inhibition of recombinant human full length HDAC6 expressed in baculovirus infected Sf9 insect cells up to 30 uM using p53 (379 to 382 residues) derived RHKKAc as substrate preincubated for 5 to 10 mins followed by substrate addition measured after 2 hrs by fluorescence assay.
The test system of series [9] is Mus musculus. Nature of the series: Antitumor activity against mouse B16-F10-luc cells xenografted in C57BL/6 mouse assessed as reduction in tumor volume at 20 mg/kg, ip administered daily for 22 days. It is filed as functional, organism-based. The method, boiled down: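 C57BL/6 mice implanted subcutaneously with B16-F10-luc WT cells; daily intraperitoneal dosing at 20 mg/kg for 22 days versus vehicle group; tumor volume and survival monitored throughout.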

Series [10] is filed under the species Homo sapiens. Nature of the series: Selectivity ratio of IC50 for recombinant human full length HDAC8 expressed in baculovirus infected Sf9 insect cells to IC50 for recombinant human full length HDAC6 expressed in baculovirus infected Sf9 insect cells.
The target in series [11] is T3, Protein deacetylase HDAC6 (Mus musculus) (UniProt Q9Z2V5).
T3 sequence (whole entry): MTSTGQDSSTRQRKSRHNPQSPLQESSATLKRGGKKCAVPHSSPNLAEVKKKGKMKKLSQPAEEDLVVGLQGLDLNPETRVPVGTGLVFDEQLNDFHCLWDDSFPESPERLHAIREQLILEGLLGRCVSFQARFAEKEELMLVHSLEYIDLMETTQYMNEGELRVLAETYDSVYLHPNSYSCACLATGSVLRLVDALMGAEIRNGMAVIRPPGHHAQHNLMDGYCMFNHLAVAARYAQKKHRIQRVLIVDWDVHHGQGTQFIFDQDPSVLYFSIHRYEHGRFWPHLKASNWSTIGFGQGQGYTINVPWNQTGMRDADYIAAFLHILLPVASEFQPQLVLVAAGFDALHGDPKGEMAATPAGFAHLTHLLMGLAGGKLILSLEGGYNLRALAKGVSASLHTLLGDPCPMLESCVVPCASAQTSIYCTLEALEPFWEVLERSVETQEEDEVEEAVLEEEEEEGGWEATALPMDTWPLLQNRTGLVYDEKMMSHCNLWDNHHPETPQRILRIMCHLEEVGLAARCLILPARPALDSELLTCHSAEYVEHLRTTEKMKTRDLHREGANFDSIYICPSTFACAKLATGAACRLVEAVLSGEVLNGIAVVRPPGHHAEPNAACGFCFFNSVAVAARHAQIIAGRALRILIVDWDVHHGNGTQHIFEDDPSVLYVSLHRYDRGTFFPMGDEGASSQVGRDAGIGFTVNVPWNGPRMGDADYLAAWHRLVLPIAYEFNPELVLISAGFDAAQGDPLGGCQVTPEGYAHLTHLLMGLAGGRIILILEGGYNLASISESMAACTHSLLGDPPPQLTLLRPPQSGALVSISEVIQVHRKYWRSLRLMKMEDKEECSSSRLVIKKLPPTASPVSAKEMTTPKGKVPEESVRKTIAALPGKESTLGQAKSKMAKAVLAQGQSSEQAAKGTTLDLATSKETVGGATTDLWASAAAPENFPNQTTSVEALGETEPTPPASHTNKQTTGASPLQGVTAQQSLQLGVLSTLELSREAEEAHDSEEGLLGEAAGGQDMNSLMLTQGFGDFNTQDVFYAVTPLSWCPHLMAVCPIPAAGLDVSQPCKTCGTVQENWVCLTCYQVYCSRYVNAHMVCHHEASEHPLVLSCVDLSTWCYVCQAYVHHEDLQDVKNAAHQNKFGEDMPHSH
Briefly: Inhibition of HDAC6 in C57BL/6 mouse primary peritoneal macrophages assessed as decrease in IL-10 production at 3 uM after 24 hrs by ELISA. The method, boiled down:
(§2)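 Cells (primary peritoneal elicited macrophages from C57BL/6 mice, or RAW264.7 murine macrophages) stimulated with LPS 1 µg/mL, with or without 3 µM compound, for 24 h; supernatants collected and IL-10 quantified by ELISA; statistics versus untreated cells.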
(In an ELISA, binding on a coated surface is turned into a signal by an enzyme label.)

For series [12], the target named is T3, Protein deacetylase HDAC6 (Mus musculus). Briefly: Inhibition of HDAC6 in mouse RAW264.7 cells assessed as decrease in IL-10 production at 3 uM after 24 hrs by ELISA. It is filed as cell-based. In short, it runs like this:
as §2

The nature of series [13]: Half life in human liver microsomes at 200 uM in presence of NADPH by LC-MS/MS analysis. It is filed as ADME, microsome.
Series [14] is described as follows: Half life in mouse liver microsomes at 200 uM in presence of NADPH by LC-MS/MS analysis. It is filed as ADME, microsome.
A short description of series [15]: Antitumor activity against mouse B16-F10-luc cells xenografted in C57BL/6 mouse assessed as mouse survival rate at 20 mg/kg, ip administered daily for 22 days (reference value: 40%). It is filed as functional. As to conditions: 528 h.
The test system of series [16] is Mus musculus. Briefly: Antitumor activity against mouse B16-F10-luc cells xenografted in C57BL/6 SCID mouse assessed as tumor growth inhibition at 20 mg/kg, ip administered daily for 20 days. It is filed as functional, organism-based.
Series [17] has as its system B16. Briefly: Antiproliferative activity against mouse B16 cells at lower concentration after 48 hrs by MTS assay. It is filed as functional, cell-based.
The species named for series [18] is Mus musculus. Briefly: Antiproliferative activity against mouse FcMCL cells at lower concentration after 48 hrs by MTS assay. It is filed as functional, cell-based.

Chain of Histone deacetylase 1 (Q13547 whole entry, the tested form may be a part): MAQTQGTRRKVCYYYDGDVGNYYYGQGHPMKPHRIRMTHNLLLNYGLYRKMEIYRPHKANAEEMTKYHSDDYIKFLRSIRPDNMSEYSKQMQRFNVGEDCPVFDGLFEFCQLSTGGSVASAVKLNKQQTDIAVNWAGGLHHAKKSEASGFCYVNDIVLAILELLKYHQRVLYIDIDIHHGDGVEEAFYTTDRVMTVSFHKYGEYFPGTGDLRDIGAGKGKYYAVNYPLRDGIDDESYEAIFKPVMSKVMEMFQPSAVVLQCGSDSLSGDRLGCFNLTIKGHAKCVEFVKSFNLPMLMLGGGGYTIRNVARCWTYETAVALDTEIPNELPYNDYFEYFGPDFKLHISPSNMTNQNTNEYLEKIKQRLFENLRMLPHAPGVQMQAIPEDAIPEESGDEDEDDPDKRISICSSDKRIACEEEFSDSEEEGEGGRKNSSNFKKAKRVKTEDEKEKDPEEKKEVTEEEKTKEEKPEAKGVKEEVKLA

With `CCCCN(Cc1ccc(N(O)C=O)cc1)C(=O)Nc1ccccc1`, the results for the IC50 in [1] and in series [2] (read-out: IC50) were greater than 30 µM and 1.02 µM, respectively.
Regarding `CCCCN(Cc1ccc(C(=O)NO)cc1)C(=O)Nc1ccccc1`, the inhibition result in [3] was “Active”. For the same molecule, the inhibition result in [4] is “inactive”.
For the molecule `CCCCN(Cc1ccc(C(=O)NO)cc1)C(=O)NCCN1CCCC1`, the figures for the IC50 in series [1] and in series [2] (read-out: IC50) were 14.4 µM and 0.074 µM, respectively.
Take `CCCCN(Cc1ccc(C(=O)NO)cc1)C(=O)Nc1ncccn1`: the IC50 in series [2] (read-out: IC50) is 0.006 µM. Besides, the result in series [5], in series [6] and in series [7] was Active. Further, the inhibition entry in series [3] is “Active”. The inhibition result in series [4] is “inactive”.
Consider `O=C(O)c1ccc(CN(CCCCO)C(=O)Nc2ccccc2)cc1`, for which the IC50 result in series [2] (sf9) is listed as “Not Active”. Further, the inhibition result in [8] is “inactive”.
`CN1CCc2c(c3ccccc3n2Cc2ccc(C(=O)NO)cc2)C1`: the outcome in [9] was Active.
On to `CCCCN(Cc1ccc(C(=O)NO)cc1)C(=O)Nc1ccc2cn[nH]c2c1`, for which the Ratio IC50 in series [10] was greater than 500. Further, the IC50 in [2] (read-out: IC50) was found to be 0.0016 µM. In addition, the outcome in series [5], in series [6], in [7] and in series [9] was Active. The inhibition entry in [3], in series [11] and in series [12] was “Active” throughout. Besides, the inhibition entry in [4] is “inactive”. Also, the half-life at 200 µM in series [13] was 6.8 h; in series [14], 3.98 h. In addition, in series [15], the survival at 20 mg/kg came out at 100%. For the same molecule, the TGI entry in [16] is “inactive”.
On to `O=C(NO)c1ccc(CN(CCCCO)C(=O)Nc2ccccc2)cc1`, for which the Ratio IC50 in series [10] is greater than 500. Also, the figures for the IC50 in series [1] and in [2] (read-out: IC50) were 2.91 µM and 0.00087 µM, respectively.
With `CCCCN(C(=O)Nc1cccc(N(C)C)c1)c1ccc(C(=O)NO)cc1`, the IC50 was greater than 30 µM in series [1] and 1.79 µM in series [2] (read-out: IC50).
For `CCCCN(Cc1ccc(NC(=O)CN)cc1)C(=O)Nc1ccccc1`, in [2] (sf9), the IC50 result is recorded as “Not Active”.
On the same count and under the same terms, with `CCCCN(Cc1ccc(/C(N)=N/O)cc1)C(=O)Nc1ccccc1` the entry was “Not Active”.
With `CCCCN(Cc1ccc(C(=O)NO)cc1)C(=O)Nc1cccc(N(C)C)c1`, the Ratio IC50 in series [10] was greater than 500. Further, the IC50 in series [2] (read-out: IC50) was 0.0017 µM. Further, the outcome in series [17] and in series [18] was Active. The inhibition entry in series [3] was “Active”. For the same molecule, in [4], the inhibition result was “inactive”.
Take `CCCCN(Cc1ccc(C(=O)NO)cc1)C(=O)Nc1cc(C)ccn1`: the IC50 was found to be 7.54 µM in series [1] and 0.043 µM in series [2] (read-out: IC50).
Take `CC(C)CN(Cc1ccc(C(=O)NO)cc1)C(=O)Nc1ccccc1`: the IC50 was determined as 6.13 µM in series [1] and 0.012 µM in [2] (read-out: IC50).
Consider `CCCCN(Cc1ccc(NC(=O)[C@H](C)N)cc1)C(=O)Nc1ccccc1`, for which the IC50 entry in series [2] (sf9) was “Not Active”.

By IC50 is commonly meant the concentration that gives 50% inhibition. By half-life is commonly meant the time needed for the level to fall by half in the phase considered.
